Laboratory results from ChEMBL document CHEMBL1128245, “Dual-acting thromboxane receptor antagonist/synthase inhibitors: synthesis and biological properties of [2-substituted-4-(3-pyridyl)-1,3-dioxan-5-yl] alkenoic acids” (J Med Chem, 1995).

Columns and labels:
Homo sapiens = species on record: Homo sapiens; assay: In vitro inhibition of U-46,619-induced aggregation of unwashed human platelets.; format: functional; conditions: for Kb: Homo sapiens, read-out: pA2 (converted)
Method in brief: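 Citrated (3.2%) human venous blood spun at 200g for 10 min. Platelet-rich plasma aggregated with U46619 with or without several antagonist concentrations.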

Thromboxane-A synthase = target: T1, Thromboxane-A synthase (Homo sapiens, UniProt P24557); assay: In vitro Inhibition of thromboxane synthase from human blood platelet microsomes
T1 sequence (P24557 whole entry): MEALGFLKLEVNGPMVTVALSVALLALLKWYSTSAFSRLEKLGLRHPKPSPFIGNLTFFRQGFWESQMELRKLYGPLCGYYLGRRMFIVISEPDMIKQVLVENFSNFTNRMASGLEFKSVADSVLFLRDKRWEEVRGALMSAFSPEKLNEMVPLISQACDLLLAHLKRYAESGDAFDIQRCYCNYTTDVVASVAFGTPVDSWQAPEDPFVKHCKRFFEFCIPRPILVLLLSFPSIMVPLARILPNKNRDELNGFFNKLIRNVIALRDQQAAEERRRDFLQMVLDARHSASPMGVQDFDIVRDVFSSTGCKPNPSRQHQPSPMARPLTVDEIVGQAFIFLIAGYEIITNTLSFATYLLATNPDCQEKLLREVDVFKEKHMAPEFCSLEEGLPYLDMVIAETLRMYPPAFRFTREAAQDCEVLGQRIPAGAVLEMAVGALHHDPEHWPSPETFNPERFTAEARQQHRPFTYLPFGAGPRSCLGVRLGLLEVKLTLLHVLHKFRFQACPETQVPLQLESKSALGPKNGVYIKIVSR
Method in brief: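 Human blood platelet microsomes incubated with [1-14C]arachidonic acid with or without inhibitor. Conversion to labeled thromboxane B2 quantified radiochromatographically. n = 2.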

Prostacyclin synthase = target: T2, Prostacyclin synthase (Homo sapiens, UniProt Q16647); assay: In vitro inhibition of Prostaglandin I2 synthase in cultured human endothelial cells
T2 sequence (Q16647 whole entry): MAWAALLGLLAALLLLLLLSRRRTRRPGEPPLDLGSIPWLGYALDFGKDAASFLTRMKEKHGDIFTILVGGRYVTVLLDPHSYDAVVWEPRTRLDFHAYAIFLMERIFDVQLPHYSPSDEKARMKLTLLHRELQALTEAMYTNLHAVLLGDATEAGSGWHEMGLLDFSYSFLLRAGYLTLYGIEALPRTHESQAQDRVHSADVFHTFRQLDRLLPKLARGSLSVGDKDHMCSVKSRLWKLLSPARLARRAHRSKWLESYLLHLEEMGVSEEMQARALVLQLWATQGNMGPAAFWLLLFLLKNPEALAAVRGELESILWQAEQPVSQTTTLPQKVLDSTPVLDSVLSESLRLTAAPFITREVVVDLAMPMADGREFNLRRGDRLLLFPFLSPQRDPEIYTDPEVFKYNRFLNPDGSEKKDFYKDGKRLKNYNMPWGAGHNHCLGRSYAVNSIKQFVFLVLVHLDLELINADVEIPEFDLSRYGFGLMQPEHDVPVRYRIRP

## O=C(O)CC/C=C\CC1COC(c2cccc3ccccc23)OC1c1cccnc1 (stereo not given)
Homo sapiens
  Kb: 0.631 µM
Thromboxane-A synthase
  IC50: 0.04 µM

## O=C(O)CC/C=C\CC1COC(c2ccc(Cl)c(Cl)c2)OC1c1cccnc1 (stereo not given)
Homo sapiens
  Kb: 0.776 µM
Thromboxane-A synthase
  IC50: 0.042 µM
Prostacyclin synthase
  IC50: 9 µM

## CC(C)(Oc1ccc(Br)cc1)C1OCC(C/C=C\CCC(=O)O)C(c2cccnc2)O1 (stereo in doubt; 7p)
Homo sapiens
  pA2: 5.61
Thromboxane-A synthase
  IC50: > 10 µM
Prostacyclin synthase
  IC50: < 1 µM

## COc1ccc(SC(C)(C)C2OCC(C/C=C\CCC(=O)O)C(c3cccnc3)O2)c([N+](=O)[O-])c1 (stereo not given)
Homo sapiens
  Kb: 0.158 µM
Thromboxane-A synthase
  IC50: 0.04 µM

## CC(C)(Oc1ccccc1Br)C1OCC(C/C=C\CCC(=O)O)C(c2cccnc2)O1 (stereo not given)
Homo sapiens
  Kb: 0.0631 µM
Thromboxane-A synthase
  IC50: 0.029 µM
Prostacyclin synthase
  IC50: 7 µM

## Cc1ccc(OC(C)(C)C2OCC(C/C=C\CCC(=O)O)C(c3cccnc3)O2)c(C#N)c1 (stereo in doubt; 7af)
Homo sapiens
  Kb: 0.00398 µM
Thromboxane-A synthase
  IC50: 0.025 µM
Prostacyclin synthase
  IC50: 12 µM

## CC(C)(C)c1ccc(OC(C)(C)C2OCC(C/C=C\CCC(=O)O)C(c3cccnc3)O2)cc1 (stereo not given)
Homo sapiens
  Kb: 1.91 µM
Thromboxane-A synthase
  IC50: 0.28 µM

## O=C(O)CC/C=C\CC1COC(c2ccc([N+](=O)[O-])cc2)OC1c1cccnc1 (stereo not given)
Homo sapiens
  Kb: 0.933 µM
Thromboxane-A synthase
  IC50: 0.039 µM
Prostacyclin synthase
  IC50: 13 µM

## Cc1ccc(OC(C)(C)C2OCC(C/C=C\CCC(=O)O)C(c3cccnc3)O2)c(C#N)c1 (stereo in doubt; 7ac)
Homo sapiens
  pA2: 8.1
Thromboxane-A synthase
  IC50: 0.05 µM
Prostacyclin synthase
  IC50: 47 µM

## Cc1ccc(OC(C)(C)C2OCC(C/C=C\CCC(=O)O)C(c3cccnc3)O2)c([N+](=O)[O-])c1 (stereo in doubt; 7y)
Homo sapiens
  pA2: < 5
Thromboxane-A synthase
  IC50: > 10 µM

## CC(C)(Oc1ccccc1F)C1OCC(C/C=C\CCC(=O)O)C(c2cccnc2)O1 (stereo not given)
Homo sapiens
  Kb: 0.166 µM
Thromboxane-A synthase
  IC50: 0.045 µM
Prostacyclin synthase
  IC50: < 1 µM

## CC(C)(Cc1ccccc1)C1OCC(C/C=C\CCC(=O)O)C(c2cccnc2)O1 (stereo not given)
Homo sapiens
  Kb: 0.513 µM
Thromboxane-A synthase
  IC50: 0.012 µM
Prostacyclin synthase
  IC50: 13 µM

## CC(C)(Oc1ccc(Br)cc1)C1OCC(C/C=C\CCC(=O)O)C(c2cccnc2)O1 (stereo in doubt; 7q)
Homo sapiens
  pA2: 6.48
Thromboxane-A synthase
  IC50: 0.022 µM
Prostacyclin synthase
  IC50: 4 µM

## CC(C)(Oc1ccc(F)cc1C#N)C1OCC(C/C=C\CCC(=O)O)C(c2cccnc2)O1 (stereo not given)
Homo sapiens
  Kb: 0.000708 µM
Thromboxane-A synthase
  IC50: 0.015 µM
Prostacyclin synthase
  IC50: 37 µM

## CC(C)(Cc1ccccc1C#N)C1OCC(C/C=C\CCC(=O)O)C(c2cccnc2)O1 (stereo not given)
Homo sapiens
  Kb: 0.0275 µM
Thromboxane-A synthase
  IC50: 0.037 µM
Prostacyclin synthase
  IC50: 14 µM

## CSc1ccc(OC(C)(C)C2OCC(C/C=C\CCC(=O)O)C(c3cccnc3)O2)c([N+](=O)[O-])c1 (stereo not given)
Homo sapiens
  Kb: 0.00447 µM
Thromboxane-A synthase
  IC50: 0.022 µM
Prostacyclin synthase
  IC50: 5 µM

## Cc1ccc(OC(C)(C)C2OCC(C/C=C\CCC(=O)O)C(c3cccnc3)O2)c([N+](=O)[O-])c1 (stereo in doubt; 7w)
Homo sapiens
  pA2: 8.34
Thromboxane-A synthase
  IC50: 0.027 µM
Prostacyclin synthase
  IC50: 33 µM

## CC(C)(Oc1ccc(F)cc1[N+](=O)[O-])C1OCC(C/C=C\CCC(=O)O)C(c2cccnc2)O1 (stereo not given)
Homo sapiens
  Kb: 0.00251 µM
Thromboxane-A synthase
  IC50: 0.02 µM
Prostacyclin synthase
  IC50: 9 µM

## CC(C)(Oc1ccc(S(C)(=O)=O)cc1)C1OCC(C/C=C\CCC(=O)O)C(c2cccnc2)O1 (stereo not given)
Homo sapiens
  Kb: 0.0912 µM
Thromboxane-A synthase
  IC50: 0.034 µM
Prostacyclin synthase
  IC50: 8 µM

## CC(=O)c1ccc(OC(C)(C)C2OCC(C/C=C\CCC(=O)O)C(c3cccnc3)O2)c([N+](=O)[O-])c1 (stereo not given)
Homo sapiens
  Kb: 0.00151 µM
Thromboxane-A synthase
  IC50: < 0.01 µM
Prostacyclin synthase
  IC50: 4 µM

## O=C(O)CC/C=C\C[C@@H]1CO[C@H](c2ccccc2Cl)O[C@@H]1c1ccccc1O
Homo sapiens
  Kb: 0.00692 µM
Thromboxane-A synthase
  IC50: > 100 µM

## CC(C)(Oc1ccccc1O)C1OCC(C/C=C\CCC(=O)O)C(c2cccnc2)O1 (stereo not given)
Homo sapiens
  Kb: 0.0955 µM
Thromboxane-A synthase
  IC50: 0.032 µM
Prostacyclin synthase
  IC50: > 100 µM

## CC(C)(Sc1ccccc1C#N)C1OCC(C/C=C\CCC(=O)O)C(c2cccnc2)O1 (stereo not given)
Homo sapiens
  Kb: 0.316 µM
Thromboxane-A synthase
  IC50: 0.04 µM

## O=C(O)CCCC/C=C(\c1ccccc1)c1cccnc1 [(E)-ISBOGREL]
Prostacyclin synthase
  IC50: > 100 µM

## N#Cc1ccc(C2OCC(C/C=C\CCC(=O)O)C(c3cccnc3)O2)cc1 (stereo not given)
Homo sapiens
  Kb: 1.29 µM
Thromboxane-A synthase
  IC50: 0.024 µM
Prostacyclin synthase
  IC50: > 100 µM

## Cc1cccc(C#N)c1OC(C)(C)C1OCC(C/C=C\CCC(=O)O)C(c2cccnc2)O1 (stereo not given)
Homo sapiens
  Kb: 0.0251 µM
Thromboxane-A synthase
  IC50: 0.09 µM
Prostacyclin synthase
  IC50: 60 µM
